Reference: ChEMBL document CHEMBL1146273, “Kynurenic acid amides as novel NR2B selective NMDA receptor antagonists” (Bioorg Med Chem Lett, 2007)

Columns and labels:
Mus musculus [1] = test: Analgesic activity against formalin-induced pain in po dosed mouse; format: ADME, organism-based
Method in brief: (§1)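 Fasted male NMRI mice (20–25 g) dosed orally with test drug or vehicle (5% Tween 80) 15 min before 20 µl of 1% formalin injected sc into right hindpaw. Licking/biting time read by visual observation at 20–25 min post-formalin (late phase). Percent decrease versus daily vehicle group; Mann–Whitney U-test; ED50 from Boltzmann sigmoidal fit.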

Rattus norvegicus = species on record: Rattus norvegicus; test: Inhibition of human recombinant NR1/NR2A receptor expressed in rat cortical cells assessed as NMDA-evoked increase in intracellular calcium level at 15 uM; format: cell-based
Method in brief: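 Fluo-4/AM Ca2+ fluorimetry on a plate reader, applied to cells expressing recombinant NR1/NR2A receptors. Inhibition (%) of the NMDA-evoked intracellular Ca2+ increase measured at 15 µM compound.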

Glutamate NMDA receptor [2] = test: Inhibition of NMDA receptor in rat cortical cells assessed as NMDA-evoked increase in intracellular calcium level; format: cell-based
Method in brief: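 Rat cortical cell culture loaded with Fluo-4/AM. Baseline and NMDA-evoked intracellular Ca2+ changes monitored by fluorimetry on a plate reader. Number of experiments (n) given per compound.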

Mus musculus [3] = test: Analgesic activity against formalin-induced pain in mouse at 20 mg/kg, po; format: ADME, organism-based; set-up: dose 20 mg/kg, route oral; details: in vivo; method in brief: as §1
[4] = molecular target: Glutamate NMDA receptor (Rattus norvegicus) (UniProt P35439+Q00959+Q00960+Q00961+Q62645+Q8VHN2+Q9R1M7); test: Inhibition of NMDA receptor in rat cortical cells assessed as NMDA-evoked increase in intracellular calcium level at 0.1 uM; format: cell-based
Method in brief: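 Rat cortical cell culture loaded with Fluo-4/AM. Baseline and NMDA-evoked intracellular Ca2+ changes monitored by fluorimetry on a plate reader. Read-out is inhibition of the NMDA-evoked Ca2+ rise, with percent inhibition taken at 0.1 µM compound. Number of experiments (n) given per compound.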

Glutamate NMDA receptor [5] = test: Displacement of [3H]Ro-256981 from NMDA receptor in rat forebrain membrane; format: cell membranes
Method in brief: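 Binding assay on rat forebrain membrane using tritiated Ro-25,6981 as radioligand.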

O=C(c1cc(=O)c2cc(O)ccc2[nH]1)N1CCC(Cc2ccc(F)cc2)CC1
ED50 (Mus musculus [1]): 9.5 mg/kg
inhibition (Rattus norvegicus): -0.9%
IC50 (Glutamate NMDA receptor [2]): 8.7 nM

O=C(c1cc(=O)c2cc(O)ccc2[nH]1)N1CCC(Cc2ccc(Cl)cc2)CC1
Activity (Mus musculus [3]): Not Active
inhibition (Rattus norvegicus): -5.1%
IC50 (Glutamate NMDA receptor [2]): 9.1 nM

O=C(c1cc2ccc(O)cc2[nH]1)N1CCC(Cc2ccccc2)CC1
inhibition (Rattus norvegicus): 15.6%

Cc1ccc(CC2CCN(C(=O)c3cc(=O)c4cc(O)ccc4[nH]3)CC2)cc1
ED50 (Mus musculus [1]): 10.6 mg/kg
inhibition (Rattus norvegicus): -2.4%
IC50 (Glutamate NMDA receptor [2]): 11 nM

O=C(c1cc(=O)c2ccc(O)cc2[nH]1)N1CCC(Cc2ccccc2)CC1
inhibition [4]: 27.9%
inhibition (Rattus norvegicus): 9.1%

Cc1ccc(OC2CCN(C(=O)c3cc(=O)c4cc(O)ccc4[nH]3)CC2)cc1
ED50 (Mus musculus [1]): 8.2 mg/kg
inhibition (Rattus norvegicus): -3.5%
Ki (Glutamate NMDA receptor [5]): 4.2 nM
IC50 (Glutamate NMDA receptor [2]): 6.2 nM

O=C(c1cc(=O)c2cc(O)ccc2[nH]1)N1CCC(Oc2ccccc2)CC1
ED50 (Mus musculus [1]): 8.5 mg/kg
inhibition (Rattus norvegicus): 0.7%
IC50 (Glutamate NMDA receptor [2]): 49.6 nM

O=C(c1cc(=O)c2cc(O)ccc2[nH]1)N1CCC(Cc2ccccc2)CC1
Activity (Mus musculus [3]): Not Active
inhibition (Rattus norvegicus): 8.9%
IC50 (Glutamate NMDA receptor [2]): 9.1 nM

C[C@H]([C@@H](O)c1ccc(O)cc1)N1CCC(Cc2ccccc2)CC1
inhibition (Rattus norvegicus): -2.7%

O=C(c1cc(=O)c2cc3[nH]c(=O)oc3cc2[nH]1)N1CCC(Cc2ccccc2)CC1
ED50 (Mus musculus [1]): > 20 mg/kg
inhibition (Rattus norvegicus): -2.1%
IC50 (Glutamate NMDA receptor [2]): 21.7 nM

O=C(c1nc2ccc(O)cc2[nH]1)N1CCC(Cc2ccccc2)CC1
inhibition (Rattus norvegicus): 21%

O=C(c1nc(=O)c2cc(O)ccc2[nH]1)N1CCC(Cc2ccccc2)CC1
inhibition (Rattus norvegicus): 13.9%
IC50 (Glutamate NMDA receptor [2]): 317 nM

O=C(c1cc(=O)c2cc(O)ccc2[nH]1)N1CCC(Oc2ccc(Cl)cc2)CC1
Activity (Mus musculus [3]): Not Active
inhibition (Rattus norvegicus): 5.1%
IC50 (Glutamate NMDA receptor [2]): 7.1 nM

O=C(c1cc(=O)c2ccccc2[nH]1)N1CCC(Cc2ccccc2)CC1
inhibition [4]: 4.5%
inhibition (Rattus norvegicus): 1.1%

O=C(c1cc2cc(O)ccc2[nH]1)N1CCC(Cc2ccccc2)CC1
inhibition (Rattus norvegicus): 17.2%
IC50 (Glutamate NMDA receptor [2]): 25 nM

CC(=O)Nc1ccc2[nH]c(C(=O)N3CCC(Cc4ccccc4)CC3)cc(=O)c2c1
inhibition [4]: 2.6%
inhibition (Rattus norvegicus): 12.4%
